Dynein transport: dynein cargo transport inhibition; z-score, hits read low; 3617.4 mouse cells, GR-EGFP nuclear translocation imaging; test concentration mostly 20 µM; stimulated with dexamethasone, 1 µM; stronger effect = lower value; hit rate 0.47% among 220,000;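 active = plate z-score of nuclear minus cytoplasmic receptor signal below a set negative limit, without overly bright fluorescence or cell loss, cut at about -3.5 in these data, passing the limit was not always enough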;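 note: z-score of nuclear minus cytoplasmic ring GR-EGFP intensity difference per well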
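Schedule: 48 h induction, then 1 h compound, then 30 min agonist, 37 °C. Buffer or medium: tetracycline-free induction medium containing charcoal-stripped FBS. Reagent: 1.0 µM final dexamethasone stimulus. Evaluation: nuclear versus cytoplasmic GR-EGFP signal, averaged per well. Signal: high-content fluorescence imaging after fixation.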
Tb hexokinase: T. brucei hexokinase 1 inhibition; recombinant TbHK1, G6PDH-coupled NADH A340; inhibition, % at 10 µM; hit rate 0.11% among 220,000; AID 1430;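 active = inhibition of 50% or more in the single-dose primary screen; inactive = inhibition below 50%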
S1P4 ag: agonists of human S1P4 receptor; O95977; S1P4-expressing cell line, agonist reporter assay; activation, % at 4.98 µM; hit rate 0.35% among 220,000; AID 1509; in the data active = activation above about 11%
S1P3 antagonist: blocks the human S1P3 receptor | CHO S1P3 NFAT-BLA reporter, FRET fluorescence, antagonist mode | inhibition, % at 4.98 µM | hit rate 0.27% among 170,000;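 active = inhibition above the plate cutoff, the mean inhibition of test wells on that plate plus 3 SD, cut at about 28% in these data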;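 note: cells challenged with S1P at its EC80 of 0.8 µM; blue over green emission ratio from cleaved BLA substrate after 4 h stimulation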
Calb biofilm kill: mixtures killing C. albicans biofilm; inhibition, % at 7.6 µM; hit rate 0.02% among 120,000; AID 1242; C. albicans biofilm persisters + clotrimazole, fluorescence viability; primary screen in compound mixtures of four per well;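 note: compounds exposed to preformed 24 h biofilms for 48 h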
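Assay system: C. albicans biofilms / Medium: RPMI/MOPS medium, pH 7.0 / Schedule: biofilm formation 24 h, compound exposure 48 h, 37 °C / Measured by: Alamar Blue fluorescence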
S1P4 antagonist: antagonists of human S1P4 receptor; hit rate 0.26% among 220,000; AID 1510; inhibition, % at 4.98 µM; S1P4-expressing cells, antagonist mode, reporter read-out; O95977; in the data active = inhibition above about 29%
S1P4 antag conf: confirmation of human S1P4 receptor antagonists | shares compounds with S1P4 antagonist | S1P4-expressing cell line, antagonist mode, reporter read-out | inhibition, % at 4.98 µM | hit rate 71% among 520 | AID 1524; in the data active = inhibition above about 30%
S1P1 antagonist: counter-screen for S1P4 antagonists: antagonists of human S1P1; AID 1564; cell-based S1P1 antagonist counterscreen, inhibition; inhibition, % at 4.98 µM; shares compounds with S1P4 antagonist; hit rate 37% among 520; in the data active = inhibition above about 40%;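 note: receptor stimulated with S1P near its EC80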
Target sequence (P21453 whole entry, looked up): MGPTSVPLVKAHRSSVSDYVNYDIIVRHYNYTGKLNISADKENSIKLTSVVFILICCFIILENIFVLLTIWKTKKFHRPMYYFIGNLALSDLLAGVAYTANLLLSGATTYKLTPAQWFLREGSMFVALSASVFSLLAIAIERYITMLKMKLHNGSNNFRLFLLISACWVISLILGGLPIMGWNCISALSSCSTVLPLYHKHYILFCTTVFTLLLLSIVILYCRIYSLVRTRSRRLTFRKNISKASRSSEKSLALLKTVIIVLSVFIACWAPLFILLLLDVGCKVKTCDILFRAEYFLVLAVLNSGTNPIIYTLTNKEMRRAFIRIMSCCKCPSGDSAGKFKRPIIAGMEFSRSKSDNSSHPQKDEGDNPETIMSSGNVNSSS
Large screens that a line does not name were inactive (follow-up assays come after a bar, where shown). Hits are enriched below; roughly 1.3% of the tested compounds scored in any of these assays.

O=[N+]([O-])c1cc(Cl)c2cccnc2c1O	none
COC(=O)CCS(=O)(=O)c1nc(-c2ccccc2)cc(C(F)(F)F)n1	S1P4 antagonist 60.3 (no result: S1P3 antagonist, Calb biofilm kill) | S1P4 antag conf 113.1 | S1P1 antagonist inactive
COc1ccc(C=C(c2nc3ccccc3s2)c2nc3ccccc3s2)cc1O	S1P4 antagonist 29 | S1P4 antag conf 58 | S1P1 antagonist inactive
O=[N+]([O-])c1cc(Cl)c(O)c2ncccc12	S1P4 antagonist 31 | S1P4 antag conf 62 | S1P1 antagonist 55
CCCCC(CC)c1nnc(NC(=O)c2cccs2)s1 (stereo not given)	S1P4 antagonist 29.3 | S1P4 antag conf inactive | S1P1 antagonist inactive
O=C(COC(=O)c1ccccc1C(=O)c1ccc(Cl)c([N+](=O)[O-])c1)NC1CC1	none
O=C1/C(=C/c2ccc(O)cc2)SC(=S)N1CC1CCCO1 (stereo not given)	S1P4 antagonist 30 | S1P4 antag conf inactive | S1P1 antagonist inactive
Cc1nc([N+](=O)[O-])c(C(=O)OCc2ccccc2Br)n1C	none
O=C(O)c1cc2c(s1)CCCC2	none (no result: Calb biofilm kill)
COc1ccc(-c2csc(NC3OC(=O)c4c3ccc(OC)c4OC)n2)cc1OC (stereo not given)	S1P4 antagonist 32 | S1P4 antag conf 58 | S1P1 antagonist 44
COC(=O)[C@H](CCSC)NC(=O)Nc1ccc(S(N)(=O)=O)cc1	none
CC(C)c1ccc(/C=C(\c2nc3ccccc3[nH]2)S(=O)(=O)c2ccccc2)cc1	none
COc1ccc(CC(=O)N2CCN=C2SC)cc1	none (no result: Calb biofilm kill)
Cc1ccc(-c2nc(C=Nc3ccc(O)cc3)c(O)o2)cc1	S1P4 antagonist 31 | S1P4 antag conf 43 | S1P1 antagonist inactive
CCOC(=O)CS(=O)(=O)c1ccccc1	none (no result: S1P3 antagonist, Calb biofilm kill)
CS(=O)(=O)c1nc(-c2cccs2)cc(C(F)(F)F)n1	S1P4 antagonist 39.4 (no result: S1P3 antagonist, Calb biofilm kill) | S1P4 antag conf 118.5 | S1P1 antagonist 40.8
COC(=O)C1=C(C)N(C)C(=S)NC1c1ccc(OC)cc1OC (stereo not given)	none
O=C1C(Nc2ccc(O)cc2)=C/C(=N/S(=O)(=O)c2cccs2)c2ccccc21	S1P4 antagonist 86 | S1P4 antag conf 109 | S1P1 antagonist 94
Cc1ccc(-c2ccc(S(=O)(=O)N3CCCC3)cc2)cc1	none
COc1ccc(CNC(=O)c2cc(C)nn2-c2ccccc2)cc1	none
Cc1ccc2cc(/C=C/C(=O)c3ccco3)c(Cl)nc2c1	S1P4 antagonist 37 | S1P4 antag conf 68 | S1P1 antagonist inactive
O=C(/C=C/c1ccc(Br)cc1)c1ccco1	S1P4 antagonist 54 | S1P4 antag conf 81 | S1P1 antagonist inactive
COc1cc(C=C(c2nc3ccccc3s2)c2nc3ccccc3s2)ccc1O	none
CC(=O)c1cccc(NC(=O)CN(C)Cc2ccc(OC(F)F)cc2)c1	none
Cc1ccc(Nc2cc(C)nn2-c2nc(C)cc(=O)[nH]2)cc1	S1P4 antagonist 92 (no result: Calb biofilm kill) | S1P4 antag conf 114 | S1P1 antagonist 95
CCOC(=O)c1cnc(SC2CC(=O)N(c3ccc(C)cc3)C2=O)nc1N (stereo not given)	S1P4 antagonist 44 (no result: S1P3 antagonist, Calb biofilm kill) | S1P4 antag conf inactive | S1P1 antagonist inactive
Cc1ccc(NC(=O)c2ccc([N+](=O)[O-])o2)cc1S(=O)(=O)N1CCOCC1	S1P4 antagonist 67.9 | S1P4 antag conf 88.0 | S1P1 antagonist 42.2
CC1(C)O[C@@H]2C[C@H]3[C@@H]4C[C@H](F)C5=CC(=O)CC[C@]5(C)[C@H]4[C@@H](O)C[C@]3(C)[C@]2(C(=O)CO)O1	S1P4 antagonist 59 | S1P4 antag conf inactive | S1P1 antagonist inactive
C#CCOc1ccc(C2C3=C(COC3=O)Nc3cc4c(cc32)OCO4)cc1OC (stereo not given)	S1P4 antagonist 38.3 | S1P4 antag conf 39.4 | S1P1 antagonist 79.8
O=C(O)CCCn1cc(NC(=O)COc2ccc([N+](=O)[O-])cc2)cn1	none
CCCOc1ccc(-c2nc[nH]c2[N+](=O)[O-])cc1	none
CC(=O)C1C(=O)c2c(cccc2[N+](=O)[O-])C1=Nc1ccc(S(N)(=O)=O)cc1 (stereo not given)	none
